In the library only some 1.6% were active in any assay of this set; here they are far more common.
VLA-4 inh – inhibition in human VLA-4 binding assay, primary screen, VLA-4 allosteric modulator project, MLPCN library, flow cytometry, VLA-4 expressing cells | 330,000 compounds, 0.2% hits | inhibition, % (about 7 µM as worked out from the volumes in the protocol) | Integrin alpha-4 (Homo sapiens), P13612 | ligand binding flow cytometry; in the data active = inhibition above about 50%
NR2E3 ag-1 – NR2E3 agonists in two-hybrid cells, primary screen, cell-based, luminescence, CHO-S, Gal4-NCOR/VP16-NR2E3; 360,000 compounds, 0.35% hits; inhibition of corepressor binding, % at 3.98 µM; Photoreceptor-specific nuclear receptor (Homo sapiens), Q9Y5X4; AID 602229, 2012; luciferase;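 active = inhibition above the mean of all tested compounds plus 3 SD, cut at about 70% in these data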;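 note: 0% = DMSO with NR2E3 transfected cells and 100% = cells lacking NR2E3 construct; higher means lower luciferase signal from less NR2E3 corepressor binding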
Target sequence (Q9Y5X4 whole entry, looked up, the tested form may be a part): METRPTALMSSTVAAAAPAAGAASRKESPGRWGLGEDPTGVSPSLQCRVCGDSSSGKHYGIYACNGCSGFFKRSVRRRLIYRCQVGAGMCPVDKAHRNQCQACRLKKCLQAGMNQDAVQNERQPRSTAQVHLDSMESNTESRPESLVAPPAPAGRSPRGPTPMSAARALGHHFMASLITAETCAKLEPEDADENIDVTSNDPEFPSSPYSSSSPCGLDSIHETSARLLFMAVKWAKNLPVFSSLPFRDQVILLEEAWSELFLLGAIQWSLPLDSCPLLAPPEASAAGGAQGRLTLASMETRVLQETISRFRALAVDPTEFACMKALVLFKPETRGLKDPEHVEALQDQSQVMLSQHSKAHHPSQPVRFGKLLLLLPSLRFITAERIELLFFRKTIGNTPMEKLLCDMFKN
NR1D1 modulator – modulators of Rev-erb alpha DNA binding, primary screen, biochemical, FITC-DNA, fluorescence polarization, uHTS | Nuclear receptor subfamily 1 group D member 1 (Homo sapiens), P20393 | Rev-erbα–FITC-DNA binding, 90 min | activity, % at 10 µM | 370,000 compounds, 0.79% hits;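 active = activity above about 14%, limit read from the data; passing the limit was not always enough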;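 note: 0% = DMSO wells with 35 nM protein and 100% = DMSO wells with 750 nM protein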
PG9 Ab binder – binders of HIV-1 gp120 antibody PG9, primary screen, biochemical, TR-FRET. HIV-1 gp120 / PG9 antibody interaction. TR-FRET gp120-PG9 antibody binding. inhibition, % at 6.7 µM. 360,000 compounds, 0.43% hits; in the data active = inhibition above about 8.5%
NR2E3 ag-2 – inhibitors of NR2E3-RetCOR corepressor binding, primary screen, NR2E3 agonist project, biochemical, TR-FRET, GST-NR2E3, biotin-RetCOR. AID 2300, 2010. 320,000 compounds, 0.12% hits. inhibition of corepressor binding, % at 4.78 µM. 1536-well;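 active = percent inhibition above the cutoff of mean plus 3 SD of all tested compounds, set per screening campaign, cut at about 20% in these data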;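 note: 0% = DMSO wells and 100% = biotin wells as full block of FRET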
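System: GST-tagged NR2E3 plus biotinylated RetCOR corepressor; Buffer or medium: pH 7.5 Tris-based buffer; Probe or stimulus: RetCOR corepressor, biotinylated, 7 nM; Doses: compound at 4.8 µM, single dose; Schedule: 5 h incubation at 4 °C; Technique: time-resolved FRET; Evaluation: percent inhibition of TR-FRET ratio; Replication: one well per compound, singlicate testing.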
Rev-erbA confirm – modulators of Rev-erb alpha DNA binding, confirmation, biochemical, FITC-DNA, fluorescence polarization, single point | 3,000 compounds, 61% hits | 90 min | activation, % at 25 µM | shares compounds with NR1D1 modulator;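 active = activation at or above a set limit, or at least 3 SD above the negative control mean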;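 note: 0% = 35 nM protein with DMSO and 100% = 750 nM protein high control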
RORg DNA counter – modulation of RORgamma DNA binding, dose response, counter-screen for Rev-erb alpha modulator project, biochemical, fluorescence polarization, FITC-DNA | 910 compounds, 8% hits | purified RORgamma protein-FITC-DNA binding | shares compounds with NR1D1 modulator | IC50, µM;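 active = Compounds whose fitted half-maximal concentration for disrupting protein-DNA binding is below 10 micromolar; the record names Rev-erb in its text, so the target is in doubt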
Active calls of the source: *; x = not tested or not shown.

SMILES	VLA-4 inh	NR2E3 ag-1	NR1D1 modulator	PG9 Ab binder	NR2E3 ag-2	Rev-erbA confirm	others
O=C(CSc1nnc(Cn2nnc3ccccc32)o1)Nc1cccc(Cl)c1	8	-6	-1	1	-1	x
CCOC(=O)N1CCN(c2ncnc3c2oc2nc(C(C)C)c4c(c23)CCC4)CC1	1	-25	45*	3	0	84*	RORg DNA counter=>40
COc1cccc(NC(=O)Cn2nnc(C(=O)Nc3ccccc3)c2N)c1	9	-22	0	-1	-3	x
COc1cc2c(cc1OC)C(COc1ccc([N+](=O)[O-])cc1)N(C(C)=O)CC2 (stereo not drawn)	-2	14	-2	1	-1	x
COc1cc(OC)cc(C(=O)N(Cc2ccco2)c2c(N)n(Cc3ccccc3)c(=O)[nH]c2=O)c1	x	10	17*	-2	x	-4
COC(=O)c1ccccc1NC(=O)c1cc2ncc(Br)cn2n1	10	-5	23*	0	-2	2
C[C@H](CCCCC1(C)OCCO1)CCC(=O)N(c1ccccc1)c1ccccc1	x	x	4	x	x	x
O=S(=O)([N-]c1nc2ccccc2nc1-n1cc[n+](Cc2ccccc2)c1)c1ccc(Br)cc1	9	5	67*	-1	0	46*	RORg DNA counter=5*
COc1ccc(C=NNC(=O)Cc2cc(=O)[nH][nH]2)c(OC)c1	x	x	-1	x	x	x
CCOC(=O)c1cc(-c2cc3ccccc3o2)nc2c1c(=O)[nH]c(=O)n2CCOC	-26	1	27*	0	-1	9
COc1ccc(C(=O)N=c2sc3ccccc3n2C)cc1	-17	-157	52*	2	2	23*
Cc1ccc(-c2nnc(NCc3nc4ccccc4[nH]3)c3ccccc23)cc1S(=O)(=O)N1CCOCC1	-7	24	x	x	-3	x
COC(=O)C1CCN(C(=O)CN2CCC(C(=O)c3ccc(C)cc3)CC2)CC1	x	x	0	x	x	x
O=C(c1cnn(-c2ccccc2)c1)c1cc(Br)ccc1O	14	11	-3	-1	4	x
Cc1ccc(CN2CCCCC(NC(=O)c3ccc(F)c(F)c3)C2=O)cc1 (stereo not drawn)	x	x	3	x	x	x
Cc1ccc2nc(-c3ccc(NC(=O)CN4C(=O)NC(C)(c5ccc(OC(F)F)cc5)C4=O)cc3)sc2c1 (stereo not drawn)	24	-131	24*	4	0	8
COc1ccc(N(CC(=O)Nc2cc(Cl)ccc2C)S(=O)(=O)c2c(C)n[nH]c2C)cc1	-8	-7	-4	-2	-2	x
COc1ccc(NC(=O)CSc2nc3ccccc3c(=O)n2-c2ccc3c(c2)OCO3)c(OC)c1	0	-5	84*	-1	-7	127*	RORg DNA counter=>40
O=C(CSc1nnc(-c2ccccc2O)o1)Oc1ccc(OCc2ccccc2)cc1	11	4	36*	8	-1	5
O=C(O)CNC(=O)c1ccccc1I	x	x	2	x	x	x
CC(C)Cc1nc2sc3c(=O)[nH]cnc3c2c2c1CCC2	4	-3	38*	4	1	9
CN(C)/C=N/c1c(C#N)cnn1-c1nc2ccccc2s1	-4	1	50*	2	2	19*
CN(C)c1ccc(N=C/C=C2/N(C)c3ccccc3C2(C)C)cc1	x	-13	25*	-21	x	16
O=C(NCCCNc1ccc(C(F)(F)F)cc1[N+](=O)[O-])c1ccc(Cl)cc1	-1	-18	-1	1	1	x
CCc1nc(SCC(=O)NC2CCCC2)c2oc3ccccc3c2n1	6	-6	39*	-1	3	56*	RORg DNA counter=>40
SMILES	VLA-4 inh	NR2E3 ag-1	NR1D1 modulator	PG9 Ab binder	NR2E3 ag-2	Rev-erbA confirm	others
COC(=O)[C@@]12CCCN1[C@H](c1ccc(-c3ccc(C(C)=O)cc3)c(OC)c1)[C@H]1C(=O)N(C)C(=O)[C@H]12	38	-16	3	2	-2	x
COc1ccc(CNC(=O)C/C(C)=N/NC(=O)c2ccccc2OC)cc1	24	-44	-4	0	0	x
Nc1cccnc1Sc1cccc(Cl)c1	16	-5	3	0	0	x
Cc1cc(N2CCOCC2)n2nc(C(F)(F)F)c(-c3ccccc3)c2n1	-9	14	28*	0	x	-2
COc1ccc(OC)c(-c2cc(C(=O)Nc3cc(C)on3)no2)c1	6	8	21*	3	-4	16
O=C(N[C@H](C(=O)N1CCC[C@H]1C(=O)NCCc1ccccc1Cl)c1ccccc1)C1CC1	x	x	4	0	x	x
Cc1cc(Br)c2nc(-c3cccc(Br)c3)c(Cc3cccc(Cl)c3)n2c1	x	x	18*	6	x	7
O=C(N[C@H](C(=O)N1CCC[C@H]1C(=O)NCc1ccccc1)C1CCCCC1)c1ccc(Cl)cc1Cl	x	x	1	-1	x	x
O=C(O)c1ccccc1OP(=O)(O)O	x	x	-5	x	x	x
CCOc1ccc(Cl)cc1-c1cc(C(=O)NC(C)C)[nH]n1	x	-1	-3	0	x	x
COc1ccccc1-n1cnc2sc(-c3ccccc3)cc2c1=O	-5	-28	20*	1	0	5
O=C(Nc1ccccn1)c1sc2cccc(F)c2c1Cl	8	-140	25*	1	-1	9
Cc1cc(Br)cn2c(Cc3cccc(Cl)c3)c(-c3cccc(Cl)c3)nc12	x	-18	23*	5	x	13*
Cc1oc2c(C)c3oc(=O)c4c(c3cc2c1C)CCCC4	-14	-11	30*	1	2	1
C=COC(=O)c1sc2nc(C)cc(C)c2c1N	-1	-34	24*	0	1	13
CC(C)(C)NC(=O)[C@H](c1cccnc1)N(C(=O)c1ccco1)c1ccc(C(C)(C)C)cc1	x	x	2	x	x	x
CCOC(=O)c1c(C)nc2sc3c(=O)n(-c4ccc(C(C)=O)cc4)cnc3c2c1-c1ccc(OC)cc1	9	-10	31*	1	3	19*
COc1ccc2c(=O)c3c(=O)n(CCc4ccccc4)c(C(C)C)nc3oc2c1	-10	1	25*	-1	-3	1
COc1ccc(CC(=O)Nc2cc(C)c3c(=O)oc4ccccc4c3n2)cc1	13	-10	41*	0	0	32*	RORg DNA counter=>40
